Shown are actives, neighbours in structure and some others; about 5.2% of the full set was active somewhere.
EBNA-1 inh: blocks EBNA-1 binding to DNA; 0.34% of 300,000 active; inhibition, % at 14.8 µM; AID 1950; EBNA-1 DNA binding, fluorescence polarization; in the data active = inhibition above about 28%
ALR H2O2 inh: inhibitors of human sulfhydryl oxidase ALR; P55789; purified ALR, DTT oxidation, H2O2 HRP-luminol luminescence; inhibition, % (test concentration not listed); 3.8% of 290,000 active; AID 485317;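 active = mean replicate inhibition above about 79%, with every replicate also reaching it, limit read from the data; inconclusive = only one of the two criteria met; inactive = mean below limit and not every replicate reaching it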
Target sequence (P55789 whole entry, looked up): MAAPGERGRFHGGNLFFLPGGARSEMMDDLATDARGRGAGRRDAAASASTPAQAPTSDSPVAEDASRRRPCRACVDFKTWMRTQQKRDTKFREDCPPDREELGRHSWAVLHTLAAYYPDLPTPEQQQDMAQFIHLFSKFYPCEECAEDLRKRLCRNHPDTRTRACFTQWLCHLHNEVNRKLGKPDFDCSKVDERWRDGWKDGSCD
ZTA counter: ZTA (EBV) inhibition in EBNA-1 counter-screen | AID 2234 | inhibition, % at 11 µM | ZTA-DNA binding, fluorescence polarization | 0.15% of 320,000 active; in the data active = inhibition above about 33%
Target sequence (P03206 whole entry, looked up): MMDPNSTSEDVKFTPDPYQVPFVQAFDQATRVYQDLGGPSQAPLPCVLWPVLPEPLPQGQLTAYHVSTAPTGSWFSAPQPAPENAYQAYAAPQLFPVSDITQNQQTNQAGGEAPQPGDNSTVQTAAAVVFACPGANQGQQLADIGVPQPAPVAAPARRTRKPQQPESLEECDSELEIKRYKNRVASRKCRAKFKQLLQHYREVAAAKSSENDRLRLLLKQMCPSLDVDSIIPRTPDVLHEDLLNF
HCV core dimer: HCV core protein dimerization inhibition | TR-FRET GST/Flag-core106 dimerization, 1536-well | inhibition, % at 5 µM | 0.33% of 300,000 active;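 active = inhibition above the mean of all tested compounds plus 3 SD, set per screening campaign, cut at about 45% in these data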
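Assay system: tagged HCV core106 pair (GST and Flag); medium: KF-containing HEPES buffer, pH 7.45, DTT, CHAPS, BSA; also added: Eu donor and XL665 acceptor anti-tag antibodies; dosing: 5 µM single dose; timing: compound-protein-antibody incubation 4 h at 22.5 °C; signal: TR-FRET 671 and 617 nm emission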
PfM18AAP inh: PfM18AAP enzyme inhibition; inhibition, % at 7.35 µM; recombinant PfM18AAP, H-Glu-NHMec fluorogenic cleavage; 1.2% of 290,000 active;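 active = inhibition above the campaign mean inhibition over all tested compounds plus 3 SD, cut at about 28% in these data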
HCV NS3 hel inh: inhibitors of Hepatitis C virus NS3 helicase; NS3 helicase DNA unwinding, Cy5 molecular beacon fluorescence; inhibition, % at 10.9 µM; 0.56% of 290,000 active; AID 1800;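 active = inhibition above the mean of all tested compounds plus 3 SD, set per campaign, cut at about 35% in these data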
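System: NS3 helicase fragment of HCV / Schedule: 1 h at 25 °C / Control set: DMSO alone as 0% and 110 µM thioflavine S as 100% / Reagent: Cy5/quencher beacon DNA duplex and ATP to start / Technique: Cy5 fluorescence / Replication: singlicate / Evaluation: % inhibition of end-to-start signal ratio versus controls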
NS3 hel confirm: HCV NS3 helicase inhibition, confirmation assay; shares compounds with HCV NS3 hel inh; inhibition, % at 10.9 µM; NS3 helicase DNA unwinding, Cy5 molecular beacon fluorescence; 31% of 1,600 active; AID 1943;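 active = inhibition above the mean of all tested compounds plus 3 SD, cutoff set per campaign, cut at about 36% in these data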
FID counter trip: intercalator displacement, NS3 helicase counter-screen. DNA fluorescent intercalator displacement, fluorescence. 4% of 1,600 active. shares compounds with HCV NS3 hel inh. inhibition, % at 7.9 µM; in the data active = inhibition above about 37%;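 also: higher means more displacement of ethidium bromide from the DNA hairpin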
A number is an active result; . = inactive; ? = inconclusive; / = not tested or not shown.

SMILES	EBNA-1 inh	ALR H2O2 inh	ZTA counter	HCV core dimer	PfM18AAP inh	HCV NS3 hel inh	NS3 hel confirm	FID counter trip
CCOc1ccccc1CNC(=O)CCC(=O)N1Cc2ccccc2Oc2ncccc21	.	.	.	.	.	.	/	/
CCC(=O)Nc1ccc2nc3c(=O)[nH]c(=S)[nH]c3nc2c1	.	.	.	.	.	39	.	.
CCOc1ccc(-n2c(SCC(N)=O)nc3sc4c(c3c2=O)CCN(C)C4)cc1	.	/	.	.	.	.	/	/
COc1ccc(Cn2nnnc2C(c2ccc3ncccc3c2)N2CCN(C3CCCCC3)CC2)cc1 (centres undefined)	.	.	.	.	.	.	/	/
COc1ccc(Br)cc1C1Nc2cccc3cccc(c23)N1	.	.	.	.	33	97	.	.
N#Cc1c(N)n(-c2cccc(O)c2)c2nc3ccccc3nc12	.	.	.	.	.	.	/	/
CCc1cc(=O)oc2c3c(cc(OCC(=O)NC4CC4)c12)OC(C)(C)CC3	.	.	.	.	.	42	.	.
O=C(Nc1ccccn1)c1ccc(Cl)c(S(=O)(=O)N2CCc3ccccc32)c1	/	.	.	/	/	/	/	/
CC(C)CC(=O)Nc1nnc(S(=O)(=O)N(C)Cc2ccco2)s1	.	.	.	.	.	55	.	.
Cc1c(CC(=O)NCC(=O)O)c(=O)oc2cc3occ(-c4ccccc4)c3cc12	.	/	.	.	.	38	51	.
Cc1ccc(NC(=O)C2CCN(S(=O)(=O)c3ccc4c(c3)NC(=O)C(C)S4)CC2)c(Cl)c1 (centres undefined)	.	.	.	.	.	.	/	/
Cc1ccc(C(=O)N/C(=C/c2ccco2)C(=O)NCc2ccco2)cc1	.	.	.	.	.	37	.	.
OC(CN1CCc2ccccc2C1)c1ccccc1 (centres undefined)	.	.	.	.	.	.	/	/
Cc1ccc(/C(O)=C2/C(=O)C(=O)N(c3ccccn3)C2c2cccc([N+](=O)[O-])c2)cc1 (centres undefined)	.	.	.	.	.	48	.	.
O=C(CCn1nc(-c2ccc(Cl)cc2)c2ccccc2c1=O)Nc1cccnc1	.	.	.	.	.	.	/	/
Cc1ccc(/C(O)=C2/C(=O)C(=O)N(c3ccccn3)C2c2ccc([N+](=O)[O-])cc2)cc1 (centres undefined)	.	.	.	.	.	36	.	.
CC(C)(C)OC(=O)N1CCC[C@H]1C(=O)Nc1ccc(S(=O)(=O)C(F)F)cc1	.	.	.	.	.	.	/	/
CCc1nnc(NS(=O)(=O)c2ccc(NC(=S)NC(=O)/C=C/c3ccc(OC)cc3)cc2)s1	.	.	.	.	.	.	/	/
CN(C)CCCNC(=O)C1(O)c2cc(Br)ccc2NC(=O)N1c1ccc(Cl)cc1 (centres undefined)	.	.	.	.	.	.	/	/
CCn1c(SCC(=O)c2ccc3c(c2)OCCO3)nnc1-c1ccco1	.	.	.	.	.	48	.	.
Cc1nc(-c2ccccc2)cs1	.	.	.	.	.	.	/	/
CC[C@H](C)Cc1cn([C@@H](CCCCNC(=O)OC(C)(C)C)C(=O)NCCCCCCCCCCC(=O)N2CCN(C(=O)OC(C)(C)C)CC2)nn1	.	.	.	.	/	/	/	/
COc1ccc(C(=O)NC(=S)Nc2ccc(N3CCCC3)cc2)cc1	.	.	.	.	.	.	/	/
COc1ccccc1N(CC(O)CN1CCC(C)CC1)S(=O)(=O)c1ccccc1 (centres undefined)	.	.	.	.	.	.	/	/
COc1ccc(-n2nc(C(=O)NCC(=O)NC3CCCCC3)c3ccccc3c2=O)cc1	.	.	.	.	.	.	/	/
SMILES	EBNA-1 inh	ALR H2O2 inh	ZTA counter	HCV core dimer	PfM18AAP inh	HCV NS3 hel inh	NS3 hel confirm	FID counter trip
O=C(O)C1Nc2c(O)cc(Cl)c([N+](=O)[O-])c2C2C=CCC12 (centres undefined)	58	.	90	.	.	70	79	.
Cc1cc(C)cc(NC(=O)C2CCN(S(=O)(=O)c3ccc4c(c3)NC(=O)C(C)S4)CC2)c1 (centres undefined)	.	.	.	.	.	43	.	.
CC(C)Nc1ccc(Cl)cc1[N+](=O)[O-]	.	.	.	.	.	41	.	.
CCOC(=O)c1ccc(N2CCOCC2)c(NC(=O)c2ccc3c(c2)OCO3)c1	.	.	.	.	.	.	/	/
CCCOC(=O)C1[C@H]2C(=O)N(Cc3ccco3)C[C@]23C=C[C@H]1O3 (some centres undefined)	.	.	.	.	.	40	.	.
Cc1ccc(C(=O)N/C(=C/c2ccco2)C(=O)N2CCC(C)CC2)cc1	.	.	.	.	.	47	.	.
CCCCN(C(=O)c1ccncc1)c1c(N)n(CCC)c(=O)[nH]c1=O	/	.	/	/	/	/	/	/
CC(=O)Nc1ccc(-c2ccc3nnc(C)n3n2)cc1	.	.	.	.	.	.	/	/
Cc1ccc(-c2csc3ncnc(NS(=O)(=O)c4ccc(Cl)cc4)c23)cc1	.	.	.	.	.	50	44	.
Cc1ccccc1CN1[C@@H]2c3ccccc3C[C@@H]2OCCS1(=O)=O	.	.	.	.	.	.	/	/
CC1Cc2ccccc2N1C(=O)c1ccc2snnc2c1 (centres undefined)	.	.	.	.	.	.	/	/
CC1=C(C)Cc2c(OC(=O)c3ccccc3)ccc(OC(=O)c3ccccc3)c2C1	.	.	.	.	.	.	.	.
Cc1ccc(-c2nc3c(c(=O)c4ccccc4n3C)c(=O)n2Cc2ccco2)cc1	.	.	.	.	.	38	.	.
O=S(=O)(c1cccs1)N1CN(Cc2ccc(F)cc2)c2nc3ccccc3nc21	.	.	.	.	.	50	.	.
Cc1cccc(NC(=O)Nc2cc(C)cc(C)n2)c1	.	.	.	.	.	.	/	/
Cc1nc(SCCc2nc3ccccc3[nH]2)c2oc3ccccc3c2n1	/	.	/	/	/	/	/	/
COc1ccc2c(c1)CCc1c-2nc2ccccc2c1N1CCOCC1	.	.	.	.	.	.	/	/
O=C(CSc1nnc(-c2ccco2)c(-c2ccco2)n1)c1ccccc1	.	99	.	.	.	41	91	45
CC(C)Cn1c(SCC(=O)c2ccc(Cl)s2)nnc1-c1ccco1	.	.	.	.	.	39	.	.
COC(=O)N/N=C/c1cc(C)n(-c2ccc(F)cc2)c1C	.	.	.	.	.	42	.	.

Screening data: PubChem BioAssay, several laboratories
